Results taken from ChEMBL document CHEMBL2069268, “Opioid activity of spinally selective analogues of N-naphthoyl-β-naltrexamine in HEK-293 cells and mice” (J Med Chem, 2012).
Activity calls are given as the source filed them.

Experiments:
[1] = target: Delta-type opioid receptor (Homo sapiens) (UniProt P41143); test: Agonist activity at human delta opioid receptor expressed in HEK cells assessed as induction of intracellular calcium release by FLIPR assay; assay type: functional, cell-based; conditions: HEK293
Summary of the method: (§1)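 HEK-293 cells stably carrying chimeric Δ6-Gαqi4-myr (zeocin selection, DMEM+10% FBS, 37 °C, 10% CO2) transiently transfected with opioid receptor DNA (200 ng/20,000 cells); seeded 24 h later; day 3 loaded with Ca2+ dye 60 min at 37 °C. After 30 s equilibration, ligand added over a concentration range; fluorescence read; ΔRFU (max−min) per concentration fitted by nonlinear regression; peak effect recorded; ≥3 independent runs, 4 internal replicates.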

[2] = system: Mus musculus; test: Antinociceptive effect in intrathecally dosed ICR-CD1 mouse by tail flick test; assay type: functional
Summary of the method: (§2)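 Male ICR-CD1 mice (17–25 g), conscious, dosed intrathecally in 5 μl (10% DMSO stock diluted to ≤1% DMSO). Radiant-heat tail-flick; %MPE = (test−control)/(10−control)×100 with 10 s cutoff. Peak antinociception located by time course at 10, 20, 30, 60 min. ≥3 groups of 8–10 mice per curve, mice used once; ED50 with 95% CI by nonlinear regression.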

[3] = system: Mus musculus; test: Antinociceptive effect in intracerebroventricular dosed ICR-CD1 mouse by tail flick test; assay type: functional
Summary of the method: (§3)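 Male ICR-CD1 mice (17–25 g), conscious, given compound i.c.v. in 5 μl (stock in 10% DMSO, diluted to ≤1% DMSO). Radiant-heat tail-flick latency, 10 s cutoff; %MPE = (test−control)/(10−control)×100. Peak time from time course at 10, 20, 30, 60 min. ≥3 groups of 8–10 mice per dose-response curve, each mouse used once; ED50 with 95% CI by nonlinear regression.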

[4] = target: Opioid receptors; mu & kappa (Homo sapiens) (UniProt P41145+P35372); test: Agonist activity at human mu-kappa opioid receptor expressed in HEK cells assessed as induction of intracellular calcium release by FLIPR assay; assay type: functional, cell-based; conditions: HEK293; summary of the method: as §1
[5] = system: Mus musculus; test: Antinociceptive effect in intrathecally dosed ICR-CD1 mouse assessed as peak time effect by tail flick test; assay type: functional; summary of the method: as §2
[6] = system: Mus musculus; test: Toxicity in intrathecally dosed ICR-CD1 mouse assessed as dose tolerance after 24 hrs; assay type: organism-based; conditions: in vivo, icv_or_intrathecal
Summary of the method: (§4)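 Acute 24 h tolerance in male ICR-CD1 mice by i.c.v. or i.t. route: highest (ED80–90) dose of the day-1 dose-response curve repeated on the same mice 24 h later; tail-flick %MPE compared between days; no significant difference taken as not tolerant.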

[7] = system: Mus musculus; test: Antinociceptive effect in intrathecally dosed wild type ICR-CD1 mouse after 20 mins in presence of NTI; assay type: functional
Summary of the method: (§5)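 Wild-type male ICR-CD1 mice dosed intrathecally in 5 μl (≤1% DMSO) with antagonist timed to peak with agonist: NTI 5 nmol/mouse or nor-BNI 2.5 nmol/mouse, each 20 min peak time.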

[8] = system: Mus musculus; test: Antinociceptive effect in intrathecally dosed wild type ICR-CD1 mouse after 20 mins in presence of nor-BNI; assay type: functional; summary of the method: as §5
[9] = system: Mus musculus; test: Antinociceptive effect in intrathecally dosed MOR-KO mouse; assay type: functional, organism-based
Summary of the method: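 MOR-KO mice, 13–15 weeks old, equal males and females, eight per group, given compound intrathecally in 5 μl (≤1% DMSO); antinociception scored by radiant-heat tail-flick as %MPE with 10 s cutoff.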

[10] = system: Mus musculus; test: Antinociceptive effect in intracerebroventricular dosed ICR-CD1 mouse assessed as peak time effect by tail flick test; assay type: functional; summary of the method: as §3
[11] = system: Mus musculus; test: Toxicity in intracerebroventricular dosed ICR-CD1 mouse assessed as dose tolerance after 24 hrs; assay type: organism-based; conditions: in vivo, icv_or_intrathecal; summary of the method: as §4
[12] = target: Opioid receptors; mu & delta (Homo sapiens) (UniProt P41143+P35372); test: Agonist activity at human mu-delta opioid receptor expressed in HEK cells assessed as induction of intracellular calcium release by FLIPR assay; assay type: functional, cell-based; conditions: HEK293; summary of the method: as §1
[13] = target: Opioid receptors; delta & kappa (Homo sapiens) (UniProt P41145+P41143); test: Agonist activity at human delta-kappa opioid receptor expressed in HEK cells assessed as induction of intracellular calcium release by FLIPR assay; assay type: functional, cell-based; conditions: HEK293; summary of the method: as §1
Sequence of Opioid receptors; delta & kappa (Homo sapiens) (P41143 whole entry, looked up): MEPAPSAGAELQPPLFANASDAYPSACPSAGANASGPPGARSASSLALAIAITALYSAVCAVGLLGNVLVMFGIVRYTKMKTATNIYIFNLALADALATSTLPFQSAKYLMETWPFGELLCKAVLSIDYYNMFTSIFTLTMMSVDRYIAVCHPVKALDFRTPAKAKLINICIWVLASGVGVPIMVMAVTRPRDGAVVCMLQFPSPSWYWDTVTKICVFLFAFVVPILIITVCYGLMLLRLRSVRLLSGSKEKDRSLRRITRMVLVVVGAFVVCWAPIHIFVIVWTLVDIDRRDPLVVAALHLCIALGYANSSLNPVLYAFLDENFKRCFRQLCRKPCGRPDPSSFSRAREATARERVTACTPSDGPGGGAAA
Sequence of Opioid receptors; delta & kappa (Homo sapiens) (P41145 whole entry, looked up): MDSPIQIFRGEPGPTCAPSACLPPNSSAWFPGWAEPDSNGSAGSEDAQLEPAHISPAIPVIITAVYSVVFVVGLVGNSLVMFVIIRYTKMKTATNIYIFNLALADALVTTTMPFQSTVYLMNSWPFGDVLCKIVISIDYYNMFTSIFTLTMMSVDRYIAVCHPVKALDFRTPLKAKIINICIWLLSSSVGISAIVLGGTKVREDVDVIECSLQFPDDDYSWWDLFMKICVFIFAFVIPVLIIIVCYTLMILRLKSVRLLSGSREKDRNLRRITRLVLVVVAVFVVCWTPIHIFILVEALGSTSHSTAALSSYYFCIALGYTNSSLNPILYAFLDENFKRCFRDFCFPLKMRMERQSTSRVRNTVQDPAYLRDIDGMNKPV

Sequence of Delta-type opioid receptor (Homo sapiens) (P41143 whole entry): as the sequence (P41143 whole entry, looked up) above
Sequence of Opioid receptors; mu & kappa (Homo sapiens) (P35372 whole entry, looked up): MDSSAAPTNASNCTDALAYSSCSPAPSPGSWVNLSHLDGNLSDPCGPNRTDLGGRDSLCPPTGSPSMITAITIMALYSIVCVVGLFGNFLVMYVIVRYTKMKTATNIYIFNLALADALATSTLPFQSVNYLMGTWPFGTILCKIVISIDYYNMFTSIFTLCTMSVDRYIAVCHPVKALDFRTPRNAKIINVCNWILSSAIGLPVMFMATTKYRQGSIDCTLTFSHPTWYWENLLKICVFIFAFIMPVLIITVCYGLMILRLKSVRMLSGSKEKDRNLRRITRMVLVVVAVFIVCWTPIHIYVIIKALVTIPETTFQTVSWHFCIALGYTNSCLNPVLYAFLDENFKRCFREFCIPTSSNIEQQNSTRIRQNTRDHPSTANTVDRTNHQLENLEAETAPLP
Sequence of Opioid receptors; mu & kappa (Homo sapiens) (P41145 whole entry, looked up): as the sequence (P41145 whole entry, looked up) above
Sequence of Opioid receptors; mu & delta (Homo sapiens) (P35372 whole entry, looked up): as the sequence (P35372 whole entry, looked up) above
Sequence of Opioid receptors; mu & delta (Homo sapiens) (P41143 whole entry, looked up): as the sequence (P41143 whole entry, looked up) above

| SMILES | Activity [1] | MPE [2] | MPE [3] | Activity [4] | Time [5] [min] | Activity [6] | ED50 [7] [nmol] | ED50 [8] [nmol] | Activity [9] | ED50 [2] [pmol] | Time [10] [min] | Activity [11] | ED50 [3] [pmol] | Activity [12] | Activity [13] |
| --- | --- | --- | --- | --- | --- | --- | --- | --- | --- | --- | --- | --- | --- | --- | --- |
| O=C(N[C@@H]1CC[C@@]2(O)[C@H]3Cc4ccc(O)c5c4[C@@]2(CCN3CC2CC2)[C@H]1O5)c1cccc2ncccc12 | inactive | <=60% | <=60% |  |  |  |  |  |  |  |  |  |  |  |  |
| O=C(N[C@H]1CC[C@@]2(O)[C@H]3Cc4ccc(O)c5c4[C@@]2(CCN3CC2CC2)[C@H]1O5)c1ccc2ccccc2c1 |  | <=60% | <=60% | inactive |  |  |  |  |  |  |  |  |  |  |  |
| O=C(N[C@@H]1CC[C@@]2(O)[C@H]3Cc4ccc(O)c5c4[C@@]2(CCN3CC2CC2)[C@H]1O5)c1ccc2cc(F)ccc2c1 | Active |  | <=60% |  | 20 | Non-toxic | 5 | 2.5 | inactive | 81.1 |  |  |  |  |  |
| COc1ccc2cc(C(=O)N[C@@H]3CC[C@@]4(O)[C@H]5Cc6ccc(O)c7c6[C@@]4(CCN5CC4CC4)[C@H]3O7)ccc2c1 |  | <=60% | <=60% |  | 5 |  |  |  |  |  | 10 |  |  |  |  |
| CN(C(=O)c1ccc2ccccc2c1)[C@@H]1CC[C@@]2(O)[C@H]3Cc4ccc(O)c5c4[C@@]2(CCN3CC2CC2)[C@H]1O5 | Active | <=60% | <=60% | inactive |  |  |  |  |  |  |  |  |  |  |  |
| COc1cc2ccccc2cc1C(=O)N[C@@H]1CC[C@@]2(O)[C@H]3Cc4ccc(O)c5c4[C@@]2(CCN3CC2CC2)[C@H]1O5 | Active |  |  |  | 5 | Non-toxic |  |  |  | 115.1 |  | Toxic | 312.4 |  |  |
| O=C(N[C@@H]1CC[C@@]2(O)[C@H]3Cc4ccc(O)c5c4[C@@]2(CCN3CC2CC2)[C@H]1O5)c1cnc2ccccc2n1 | inactive |  |  | Active | 5 | Non-toxic |  |  |  | 50.8 |  |  | 757.2 | Active |  |
| Cl.O=C(N[C@@H]1CC[C@@]2(O)[C@H]3Cc4ccc(O)c5c4[C@@]2(CCN3CC2CC2)[C@H]1O5)c1ccc2ccccc2c1 |  |  |  | Active | 5 | Non-toxic |  |  |  | 18.7 | 20 | Toxic | 2060 |  |  |
| O=C(N[C@@H]1CC[C@@]2(O)[C@H]3Cc4ccc(O)c5c4[C@@]2(CCN3CC2CC2)[C@H]1O5)c1cccc2ccccc12 |  |  | <=60% | Active |  |  |  |  |  | 20.9 |  | Toxic |  |  | Active |
| O=C(N[C@@H]1CC[C@@]2(O)[C@H]3Cc4ccc(O)c5c4[C@@]2(CCN3CC2CC2)[C@H]1O5)c1nccc2ccccc12 | inactive |  |  | Active | 20 | Non-toxic |  |  |  | 1408 | 10 |  | 2070 | Active |  |
